Source: publication PMC6453127 (Biochimica et biophysica acta. General subjects, 2017)
Entries after “also recorded” stand apart in the source; their conditions may differ.

What was measured:
Hsp90α = Hsp90α (Homo sapiens, UniProt P07900); assay: DARTs assay, full-length recombinant Hsp90α, pronase proteolysis; assay type: binding; details: 200 μM compound
Hsp90β [1] = target: T1, Hsp90β (Homo sapiens, UniProt P08238); assay: Microscale thermophoresis; assay type: binding; details: read-out: Kd (MST); labeled Hsp90β 40 nM
GST-Hsp90α CTD [2] = target: T2, GST-Hsp90α CTD (Homo sapiens, UniProt P07900); assay: BS3 crosslinking assay, GST-Hsp90α CTD; assay type: biochemical; details: 2 μM protein; NSC145366 10 μM to 100 μM
Hsp70 = Hsp70 (Homo sapiens, UniProt P0DMV8); assay: Transcreener ADP Hsp70 ATPase assay; assay type: biochemical; details: 0.5 μM Hsp70; up to 200 μM
Procedure, shortened: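 Stopped with EDTA stop-and-detect buffer containing ADP² antibody-IRDye QC-1 and 8 nM ADP Alexa594 tracer, 1 h at RT. Endpoint fluorescence intensity read. Three experiments, four-parameter logistic fit.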

LNCaP cells [3] = assay: Cytotoxicity to LNCaP cells; assay type: cell-based; details: 5 μM; data not shown
GST-Hsp90α CTD (626–732) = GST-Hsp90α CTD (626–732) (Homo sapiens, UniProt P07900); assay: DARTs assay with GST-Hsp90α CTD; assay type: binding; details: 200 μM compound
Hsp90β [4] = target: T1, Hsp90β; assay: Transcreener ADP Hsp90 ATPase assay; assay type: biochemical; details: read-out: IC50, Hsp90β ATPase function; 0.5 μM Hsp90β, 250 μM ATP, 37 °C 30 min
BSA = BSA (Bos taurus, UniProt P02769); assay: Crosslinking specificity control with BSA; assay type: biochemical
DU-145 = assay: NCI-60 screen, DU-145 prostate cancer cell line; assay type: cell-based, human; details: NCI re-screen
Procedure, shortened: (§1)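 NCI Developmental Therapeutics Program re-screen, 5-concentration dose response. Growth measured by SRB staining.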

His6-Hsp90β CTD = His6-Hsp90β CTD (Homo sapiens, UniProt P08238); assay: BS3 crosslinking dimerization/oligomerization assay, His6-Hsp90β CTD; assay type: biochemical; details: 2 μM protein; BS3 crosslinker
PC3 = assay: NCI-60 screen, PC3 prostate cancer cell line; assay type: cell-based, human; details: NCI re-screen
Procedure, shortened: as §1

Hsp90 CTD = assay: DTT-induced insulin aggregation chaperone assay; assay type: biochemical; details: 100 μM compound; 10 μM Hsp90 CTD
Procedure, shortened: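 200 μM insulin preincubated with 10 μM Hsp90 CTD, with or without compound, in 10 mM NaPO₄ and 100 mM NaCl at 30 °C for 1 h. Aggregation induced with 20 mM DTT and followed by absorbance at 650 over 40 min in a plate reader.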

[5] = mouse xenograft models; ref http://dtp.cancer.gov; cited from earlier work
GST-Hsp90α CTD [6] = target: T2, GST-Hsp90α CTD; assay: ATP-agarose pulldown, Hsp90 CTD; assay type: binding; details: 200 μM compound, 6 μM CTD
full-length Hsp90α = full-length Hsp90α (Homo sapiens, UniProt P07900); assay: BS3 crosslinking assay, full length Hsp90α; assay type: biochemical; details: 2 μM protein; BS3 crosslinker
Procedure, shortened: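 Full-length Hsp90α used at 2 μM in 50 mM NaPO₄ and 150 mM NaCl, preincubated with compound for 1 h at room temperature. BS3 crosslinker added at 66–200 μM final for 1 h at RT, then quenched with 50 mM Tris-HCl pH 7.5 for 15 min. Analysed by 10% SDS-PAGE and western blot.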

LNCaP cells [7] = assay: Western blot of Hsp90 clients and heat shock proteins in LNCaP cells; assay type: cell-based; details: 48 h
Procedure, shortened: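 ATCC LNCaP cells kept in ATCC-recommended medium, authenticated and used within 20 passages. Cells treated for 48 h, trypsinised, PBS-washed and lysed in RIPA with protease inhibitors, 1 mM PMSF, 0.1% Triton X-100 and 1 mM DTT. Protein measured by Bradford before western blot. Band intensities of treated samples expressed as percentage of vehicle.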

GST-Hsp90α NTD (9–236) = GST-Hsp90α NTD (9–236) (Homo sapiens, UniProt P07900); assay: DARTs assay with GST-Hsp90α NTD; assay type: binding; details: 200 μM compound
Lewis lung carcinoma = details: 3.12 mg/kg; Lewis lung carcinoma mouse model; ref http://dtp.cancer.gov; cited from earlier work
GST-Hsp90α CTD [8] = target: T2, GST-Hsp90α CTD; assay: ADH aggregation; assay type: biochemical
Procedure, shortened: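 Reaction: 6.2 μM equine ADH, with or without 500 nM GST-Hsp90α CTD and compound. Aggregation induced at 55 °C, read as absorbance at 360 nm every minute for 90 min. The 90-min endpoint was used, with the mean of ADH alone set to 100%. Three independent experiments.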

GST-Hsp90α NTD [9] = target: T3, GST-Hsp90α NTD (Homo sapiens, UniProt P07900); assay: ATP-agarose pulldown, Hsp90 NTD; assay type: binding; details: 200 μM compound, 6 μM NTD
Hsp90 = assay: Luciferase refolding assay in rabbit reticulocyte lysate; assay type: biochemical
Procedure, shortened: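 Recombinant luciferase at 100 μg/mL in Tricine pH 7.8 buffer (MgCl₂, DTT, EDTA, 10% glycerol, 10 mg/mL BSA), heat-denatured at 41 °C for 30 min. Then added to rabbit reticulocyte lysate preincubated at 30 °C with compound. Aliquots taken every 15 min for 90 min into luciferase reagent and luminescence read. DMSO at 90 min set to 100%. Triplicate.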

GST-Hsp90α NTD [10] = target: T3, GST-Hsp90α NTD; assay: BS3 crosslinking assay, GST-Hsp90α NTD; assay type: biochemical; details: 2 μM protein
Procedure, shortened: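 2 μM protein buffer-exchanged into 50 mM NaPO₄ and 150 mM NaCl, then preincubated with compound for 1 h at room temperature. BS3 added at 66–200 μM final for 1 h at RT, then quenched with 50 mM Tris-HCl pH 7.5 for 15 min. Boiled in SDS dye, run on 10% SDS-PAGE, western-blotted and probed with anti-GST antibody.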

Hsp90β [11] = target: T1, Hsp90β; assay: Competitive displacement of FITC-GA; assay type: binding; details: competitor 3 nM to 3 μM; 60 nM Hsp90β, 5 nM FITC-GA

T1 sequence (P08238 whole entry): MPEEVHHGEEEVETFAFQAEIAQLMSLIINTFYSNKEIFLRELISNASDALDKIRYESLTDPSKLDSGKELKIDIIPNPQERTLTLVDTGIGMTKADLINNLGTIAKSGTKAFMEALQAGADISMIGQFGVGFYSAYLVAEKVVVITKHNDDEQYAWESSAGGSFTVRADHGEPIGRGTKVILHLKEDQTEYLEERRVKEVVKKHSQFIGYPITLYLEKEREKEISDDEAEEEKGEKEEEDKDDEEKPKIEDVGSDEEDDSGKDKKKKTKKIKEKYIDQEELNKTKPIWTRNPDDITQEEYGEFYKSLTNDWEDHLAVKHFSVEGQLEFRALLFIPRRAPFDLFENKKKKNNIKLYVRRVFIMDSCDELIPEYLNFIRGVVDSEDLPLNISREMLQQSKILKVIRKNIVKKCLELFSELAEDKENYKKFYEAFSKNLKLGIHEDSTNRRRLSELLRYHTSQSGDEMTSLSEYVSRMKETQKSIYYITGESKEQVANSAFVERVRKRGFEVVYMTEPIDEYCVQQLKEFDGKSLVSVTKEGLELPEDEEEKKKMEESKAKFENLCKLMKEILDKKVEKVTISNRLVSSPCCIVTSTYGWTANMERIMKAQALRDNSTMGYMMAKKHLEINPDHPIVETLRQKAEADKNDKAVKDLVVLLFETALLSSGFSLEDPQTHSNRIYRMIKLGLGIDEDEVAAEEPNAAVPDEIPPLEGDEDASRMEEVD
His6-Hsp90β CTD, sequence (P08238 530-724): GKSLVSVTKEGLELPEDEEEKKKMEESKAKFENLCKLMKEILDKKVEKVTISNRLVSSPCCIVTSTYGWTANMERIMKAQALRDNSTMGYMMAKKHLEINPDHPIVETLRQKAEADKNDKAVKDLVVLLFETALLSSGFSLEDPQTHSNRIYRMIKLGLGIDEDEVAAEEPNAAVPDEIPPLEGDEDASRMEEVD
Hsp70, sequence (P0DMV8 whole entry): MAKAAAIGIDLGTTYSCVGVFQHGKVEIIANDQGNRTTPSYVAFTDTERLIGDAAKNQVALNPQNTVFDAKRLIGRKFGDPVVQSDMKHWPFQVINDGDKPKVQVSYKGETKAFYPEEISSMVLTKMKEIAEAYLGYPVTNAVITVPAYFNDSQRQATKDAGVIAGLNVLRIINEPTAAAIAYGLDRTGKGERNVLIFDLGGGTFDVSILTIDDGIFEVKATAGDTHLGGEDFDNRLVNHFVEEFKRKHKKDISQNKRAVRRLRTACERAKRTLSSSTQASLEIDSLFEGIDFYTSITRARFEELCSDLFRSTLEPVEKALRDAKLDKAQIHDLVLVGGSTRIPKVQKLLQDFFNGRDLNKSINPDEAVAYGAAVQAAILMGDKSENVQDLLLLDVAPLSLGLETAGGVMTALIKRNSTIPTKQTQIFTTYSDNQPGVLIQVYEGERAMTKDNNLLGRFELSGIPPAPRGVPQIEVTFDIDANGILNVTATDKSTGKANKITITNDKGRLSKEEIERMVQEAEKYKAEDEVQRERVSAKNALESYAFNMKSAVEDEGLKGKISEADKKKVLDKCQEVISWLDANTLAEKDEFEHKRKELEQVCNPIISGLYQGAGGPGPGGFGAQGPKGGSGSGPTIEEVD
BSA, sequence (P02769 25-607): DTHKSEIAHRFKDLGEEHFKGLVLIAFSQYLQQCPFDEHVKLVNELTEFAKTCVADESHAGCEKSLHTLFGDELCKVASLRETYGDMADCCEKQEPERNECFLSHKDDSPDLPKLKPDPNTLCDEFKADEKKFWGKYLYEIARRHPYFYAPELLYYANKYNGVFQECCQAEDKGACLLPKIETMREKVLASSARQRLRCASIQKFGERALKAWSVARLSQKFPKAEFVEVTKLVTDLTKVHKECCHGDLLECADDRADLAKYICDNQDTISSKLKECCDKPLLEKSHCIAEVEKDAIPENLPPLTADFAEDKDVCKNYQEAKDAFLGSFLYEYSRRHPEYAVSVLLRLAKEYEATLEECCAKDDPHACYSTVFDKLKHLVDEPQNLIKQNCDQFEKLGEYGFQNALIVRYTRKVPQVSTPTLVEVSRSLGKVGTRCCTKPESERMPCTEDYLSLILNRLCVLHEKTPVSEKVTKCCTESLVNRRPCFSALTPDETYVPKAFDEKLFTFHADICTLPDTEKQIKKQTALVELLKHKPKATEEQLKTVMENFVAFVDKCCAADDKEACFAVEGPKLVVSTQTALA

For `CC(C)(C)CC(C)(C)NCC(O)COc1ccc(C(C)(C)c2ccc(OCC(O)CNC(C)(C)CC(C)(C)C)cc2)cc1.Cl` (stereo not drawn) [NSC145366, 1-(4-(2-(4-(2-hydroxy-3-(2,4,4-trimethylpentan-2-ylami-no)propoxy)phenyl)propan-2-yl)phenoxy)-3-(2,4,4-trimethylpentan-2-ylamino)propan-2-ol hydrochloride], the “protection of Hsp90α from pronase degradation (DARTs)” value (Hsp90α) was “protection of Hsp90α was clearly observed”, the Kd (Hsp90β [1]) was ~3800 nM and the “oligomerization state of GST-Hsp90α CTD (crosslinking)” value (GST-Hsp90α CTD [2]) was “induced CTD oligomerization increases in a dose dependent manner”. For the same compound, the “inhibition of Hsp70 ATPase function” value (Hsp70) was “no inhibitory activity up to 200 μM”, the “cytotoxicity to LNCaP cells” value (LNCaP cells [3]) was “completely cytotoxic” and the “protection of Hsp90 CTD from pronase degradation (DARTs)” value (GST-Hsp90α CTD (626–732)) was “protects the Hsp90 CTD from pronase degradation”. For the same compound, the IC50 (Hsp90β [4]) was ~109000 nM, the “oligomerization of BSA” value (BSA) was “does not induce oligomerization of BSA” and the GI50 (DU-145) was 1380 nM. For the same compound, the “oligomerization state of His6-Hsp90β CTD (crosslinking)” value (His6-Hsp90β CTD) was “even higher order oligomerized species; also recorded: CTD monomer band was eliminated”, the GI50 (PC3) was 1850 nM and the “inhibition of CTD chaperone activity, insulin aggregation” value (Hsp90 CTD) was “inhibits CTD chaperone activity”. For the same compound, the toxic dose [5] was ≥ 6.25 mg/kg, the “inhibition of CTD binding to ATP-agarose” value (GST-Hsp90α CTD [6]) was “does not disrupt NTD or CTD binding to ATP” and the “oligomerization state of full-length Hsp90α (crosslinking)” value (full-length Hsp90α) was “presence of a higher-order oligomer”. The “induction of classical heat shock response (Hsp70, Hsp27, Hsp40)” value (LNCaP cells [7]) was “not detectable”, the “AR expression level compared to DMSO” value (LNCaP cells [7]; 1 μM and 3 μM) was 50% and the Akt expression (LNCaP cells [7]; 1 μM and 3 μM) was “do not show significant downregulation”. The BRAF expression (LNCaP cells [7]; 1 μM and 3 μM) was “do not show significant downregulation”, the “BRCA1 expression level compared to DMSO” value (LNCaP cells [7]; 3 μM) was 15% and the Hsp40 expression (LNCaP cells [7]; 3 μM) was “only appears to induce Hsp40 expression after 48 h cellular treatment at the highest concentration”. The “protection of Hsp90 NTD from pronase degradation (DARTs)” value (GST-Hsp90α NTD (9–236)) was “no protection observed”, the “antitumor activity, treated/control” value (Lewis lung carcinoma) was 68% and the “level of ADH aggregation, dose dependence” value (GST-Hsp90α CTD [8]; 10 μM to 40 μM) was “increases the level of ADH aggregation in a dose dependent manner”. The “inhibition of Hsp90 CTD chaperone (anti-aggregation) activity, ADH aggregation assay” value (GST-Hsp90α CTD [8]; 40 μM compound, 500 nM Hsp90 CTD, 55 °C, end point 90 min) was “completely eliminates CTD chaperone activity”, the “inhibition of NTD binding to ATP-agarose” value (GST-Hsp90α NTD [9]) was “does not disrupt NTD or CTD binding to ATP” and the “level of inhibition of luciferase refolding compared with Cm A1” value (Hsp90; 25 and 50 μM) was “greater than C-terminal inhibitor Cm A1”. The “luciferase refolding (luciferase activity vs vehicle)” value (Hsp90; rabbit reticulocyte lysate, 90 min) was “decreased luciferase activity as compared to vehicle treated lysates”, the “oligomerization of GST-Hsp90α NTD (crosslinking)” value (GST-Hsp90α NTD [10]) was “no effect on oligomerization of the NTD” and the “competition with FITC-GA binding to Hsp90β” value (Hsp90β [11]) was “does not compete with FITC-GA binding”.
